From ChEMBL document CHEMBL1255211, “Novel azulene-based derivatives as potent multi-receptor tyrosine kinase inhibitors” (Bioorg Med Chem Lett, 2010)
pIC50: −log10 of the molar value.

Columns and labels:
[1] = target: T1, Receptor-type tyrosine-protein kinase FLT3 (Homo sapiens, UniProt P36888); assay: Inhibition of FLT3 by time resolved fluorescence method
T1 sequence (P36888 whole entry): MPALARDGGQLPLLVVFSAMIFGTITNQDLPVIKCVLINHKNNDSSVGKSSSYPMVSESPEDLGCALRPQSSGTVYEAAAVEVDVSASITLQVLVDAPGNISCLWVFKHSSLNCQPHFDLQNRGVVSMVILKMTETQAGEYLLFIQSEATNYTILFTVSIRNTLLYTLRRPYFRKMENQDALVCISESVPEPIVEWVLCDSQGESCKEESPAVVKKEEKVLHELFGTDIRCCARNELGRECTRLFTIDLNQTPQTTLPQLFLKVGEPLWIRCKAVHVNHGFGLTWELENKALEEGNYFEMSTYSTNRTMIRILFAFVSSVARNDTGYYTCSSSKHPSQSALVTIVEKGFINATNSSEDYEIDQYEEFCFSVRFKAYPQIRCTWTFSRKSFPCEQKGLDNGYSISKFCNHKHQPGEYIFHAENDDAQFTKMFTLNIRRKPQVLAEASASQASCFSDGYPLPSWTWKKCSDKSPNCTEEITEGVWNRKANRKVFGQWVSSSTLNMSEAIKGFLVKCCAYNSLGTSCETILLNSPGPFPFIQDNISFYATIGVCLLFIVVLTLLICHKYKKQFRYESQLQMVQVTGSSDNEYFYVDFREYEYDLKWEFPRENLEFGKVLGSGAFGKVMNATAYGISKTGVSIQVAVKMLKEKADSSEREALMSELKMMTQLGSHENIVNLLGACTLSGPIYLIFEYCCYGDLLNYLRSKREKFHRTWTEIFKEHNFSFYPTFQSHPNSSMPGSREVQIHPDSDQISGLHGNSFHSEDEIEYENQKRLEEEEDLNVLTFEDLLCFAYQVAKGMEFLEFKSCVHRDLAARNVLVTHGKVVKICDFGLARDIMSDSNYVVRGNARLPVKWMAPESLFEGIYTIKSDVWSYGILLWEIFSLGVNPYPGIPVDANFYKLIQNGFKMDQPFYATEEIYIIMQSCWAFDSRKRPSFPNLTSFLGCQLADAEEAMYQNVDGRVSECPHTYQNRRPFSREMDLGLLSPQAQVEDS

[2] = Oral bioavailability in Sprague-Dawley rat; format: ADME, organism-based; conditions: in vivo
In short: (§1)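 Overnight-fasted male SD rats got a single intravenous or oral dose, n = 3 per route. Vehicle was 10% N-methyl-2-pyrrolidone, 20% cremophor EL, 70% phosphate-buffered saline. Plasma was prepared from blood by centrifugation, stored at -80 °C and assayed by LC/MS/MS. Parameters came from noncompartmental analysis and are means of three animals.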

MV4-11 [3] = assay: Antitumor activity against human MV4-11 cells xenografted in BALB/c mouse assessed as inhibition of tumor growth at 50 mg/kg, po bid for 14 days measured on day 30; format: functional
In short: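 Female BALB/c nude mice, 6-8 weeks old, were implanted s.c. in the right flank with 1 × 10⁷ MV4-11 cells. Dosing began at tumor size 200-300 mm³, with four mice per group randomized. Treatment was 50 mg/kg oral gavage b.i.d. for 14 days (day 16 to 29) in 10% NMP/20% Cremophor EL/70% saline vehicle. Calipers gave tumor volume = 0.5 × length × width².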

[4] = AUC in po dosed Sprague-Dawley rat; format: ADME, organism-based; conditions: plasma; in short: as §1
[5] = Cmax in po dosed Sprague-Dawley rat; format: ADME, organism-based; design: route oral; conditions: in vivo; in short: as §1
[6] = AUC in iv dosed Sprague-Dawley rat; format: ADME, organism-based; conditions: plasma; in short: as §1
[7] = Tmax in po dosed Sprague-Dawley rat; format: ADME, organism-based; conditions: in vivo; in short: as §1
Rattus norvegicus [8] = assay: Elimination half life in iv dosed Sprague-Dawley rat; format: ADME, organism-based; conditions: in vivo; in short: as §1
Rattus norvegicus [9] = assay: Volume of distribution at steady state in iv dosed Sprague-Dawley rat; format: ADME, organism-based; conditions: in vivo; in short: as §1
[10] = target: Platelet-derived growth factor receptor beta (Homo sapiens, UniProt P09619); assay: Inhibition of PDGFRbeta autophosphorylation by cell based Western blot analysis
[11] = target: Vascular endothelial growth factor receptor 2 (Homo sapiens, UniProt P35968); assay: Inhibition of KDR autophosphorylation in HUVEC by Western blot analysis; format: cell-based
[12] = target: T1, Receptor-type tyrosine-protein kinase FLT3; assay: Inhibition of FLT3 autophosphorylation in human RS4-11 cells by Western blot analysis; format: cell-based
[13] = target: Mast/stem cell growth factor receptor Kit (Homo sapiens, UniProt P10721); assay: Inhibition of c-Kit autophosphorylation in human Kasumi-1 cells by Western blot analysis; format: cell-based
[14] = target: Receptor-type tyrosine-protein kinase FLT3 (Homo sapiens, UniProt P36888, ITD); assay: Inhibition of FLT3-ITD autophosphorylation in human MV4-11 cells by Western blot analysis; format: cell-based
In short: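 Cells were plated at 2-5 × 10⁵ per well and stimulated with the receptor ligand: SCF for c-Kit, VEGF-162 for KDR, FL for FLT-3. Blots were probed with anti-phosphotyrosine PY99 and reprobed with antibodies to c-Kit, KDR or FLT-3.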

MV4-11 [15] = assay: Cytotoxicity against human MV4-11 cells by MTT assay

Sequence of Platelet-derived growth factor receptor beta (P09619 whole entry): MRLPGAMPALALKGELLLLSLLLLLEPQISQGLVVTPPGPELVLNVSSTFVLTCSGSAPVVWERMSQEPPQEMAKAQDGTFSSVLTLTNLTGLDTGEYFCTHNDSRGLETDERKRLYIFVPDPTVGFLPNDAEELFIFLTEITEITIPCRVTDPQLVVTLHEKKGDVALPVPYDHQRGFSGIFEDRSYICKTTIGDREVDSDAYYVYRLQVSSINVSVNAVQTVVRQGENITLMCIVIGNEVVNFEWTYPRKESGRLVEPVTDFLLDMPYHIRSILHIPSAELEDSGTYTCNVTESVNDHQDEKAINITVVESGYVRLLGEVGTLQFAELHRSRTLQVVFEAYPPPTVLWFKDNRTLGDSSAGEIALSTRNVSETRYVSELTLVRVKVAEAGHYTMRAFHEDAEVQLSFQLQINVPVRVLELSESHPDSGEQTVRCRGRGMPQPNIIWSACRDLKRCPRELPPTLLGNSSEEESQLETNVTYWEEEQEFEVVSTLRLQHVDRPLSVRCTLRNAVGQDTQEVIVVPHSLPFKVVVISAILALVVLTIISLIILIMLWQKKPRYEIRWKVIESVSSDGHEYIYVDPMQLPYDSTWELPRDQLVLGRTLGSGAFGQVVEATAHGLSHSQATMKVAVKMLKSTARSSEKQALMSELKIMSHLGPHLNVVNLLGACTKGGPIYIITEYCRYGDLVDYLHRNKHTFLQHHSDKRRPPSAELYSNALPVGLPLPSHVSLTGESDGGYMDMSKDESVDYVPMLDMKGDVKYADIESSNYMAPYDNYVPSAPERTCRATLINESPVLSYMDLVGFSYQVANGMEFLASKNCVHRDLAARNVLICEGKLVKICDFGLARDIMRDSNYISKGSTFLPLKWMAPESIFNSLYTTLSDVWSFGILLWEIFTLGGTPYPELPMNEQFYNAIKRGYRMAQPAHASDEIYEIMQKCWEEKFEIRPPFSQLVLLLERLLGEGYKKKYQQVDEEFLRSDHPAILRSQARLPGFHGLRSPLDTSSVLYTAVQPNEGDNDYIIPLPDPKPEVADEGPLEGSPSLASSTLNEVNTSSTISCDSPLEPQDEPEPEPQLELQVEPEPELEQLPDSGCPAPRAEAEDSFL
Sequence of Mast/stem cell growth factor receptor Kit (P10721 whole entry): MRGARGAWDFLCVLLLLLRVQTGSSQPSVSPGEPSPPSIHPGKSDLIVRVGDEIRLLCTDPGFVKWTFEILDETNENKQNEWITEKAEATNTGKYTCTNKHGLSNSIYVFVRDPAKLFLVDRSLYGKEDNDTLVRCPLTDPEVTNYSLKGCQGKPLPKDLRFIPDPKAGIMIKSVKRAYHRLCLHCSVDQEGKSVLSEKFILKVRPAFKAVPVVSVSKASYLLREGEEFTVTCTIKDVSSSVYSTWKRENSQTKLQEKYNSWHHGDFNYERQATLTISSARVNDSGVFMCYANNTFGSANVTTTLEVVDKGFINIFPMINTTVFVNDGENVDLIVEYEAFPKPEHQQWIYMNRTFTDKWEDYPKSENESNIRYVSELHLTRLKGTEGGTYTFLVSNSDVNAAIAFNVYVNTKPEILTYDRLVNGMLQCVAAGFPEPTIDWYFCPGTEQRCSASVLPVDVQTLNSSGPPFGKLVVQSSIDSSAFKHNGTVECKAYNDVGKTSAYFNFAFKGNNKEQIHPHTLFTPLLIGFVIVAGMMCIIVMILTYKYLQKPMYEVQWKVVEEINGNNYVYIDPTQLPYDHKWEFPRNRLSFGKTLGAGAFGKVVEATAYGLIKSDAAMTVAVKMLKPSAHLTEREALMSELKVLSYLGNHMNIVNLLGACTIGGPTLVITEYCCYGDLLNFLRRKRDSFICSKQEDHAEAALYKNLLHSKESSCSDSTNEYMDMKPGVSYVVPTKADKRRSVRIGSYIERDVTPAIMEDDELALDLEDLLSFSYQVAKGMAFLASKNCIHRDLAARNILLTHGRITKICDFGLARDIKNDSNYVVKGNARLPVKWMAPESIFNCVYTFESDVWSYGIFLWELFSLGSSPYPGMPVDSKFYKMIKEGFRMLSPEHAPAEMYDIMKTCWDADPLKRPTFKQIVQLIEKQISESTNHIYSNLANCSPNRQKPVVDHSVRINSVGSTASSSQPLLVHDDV
Sequence of Vascular endothelial growth factor receptor 2 (P35968 whole entry): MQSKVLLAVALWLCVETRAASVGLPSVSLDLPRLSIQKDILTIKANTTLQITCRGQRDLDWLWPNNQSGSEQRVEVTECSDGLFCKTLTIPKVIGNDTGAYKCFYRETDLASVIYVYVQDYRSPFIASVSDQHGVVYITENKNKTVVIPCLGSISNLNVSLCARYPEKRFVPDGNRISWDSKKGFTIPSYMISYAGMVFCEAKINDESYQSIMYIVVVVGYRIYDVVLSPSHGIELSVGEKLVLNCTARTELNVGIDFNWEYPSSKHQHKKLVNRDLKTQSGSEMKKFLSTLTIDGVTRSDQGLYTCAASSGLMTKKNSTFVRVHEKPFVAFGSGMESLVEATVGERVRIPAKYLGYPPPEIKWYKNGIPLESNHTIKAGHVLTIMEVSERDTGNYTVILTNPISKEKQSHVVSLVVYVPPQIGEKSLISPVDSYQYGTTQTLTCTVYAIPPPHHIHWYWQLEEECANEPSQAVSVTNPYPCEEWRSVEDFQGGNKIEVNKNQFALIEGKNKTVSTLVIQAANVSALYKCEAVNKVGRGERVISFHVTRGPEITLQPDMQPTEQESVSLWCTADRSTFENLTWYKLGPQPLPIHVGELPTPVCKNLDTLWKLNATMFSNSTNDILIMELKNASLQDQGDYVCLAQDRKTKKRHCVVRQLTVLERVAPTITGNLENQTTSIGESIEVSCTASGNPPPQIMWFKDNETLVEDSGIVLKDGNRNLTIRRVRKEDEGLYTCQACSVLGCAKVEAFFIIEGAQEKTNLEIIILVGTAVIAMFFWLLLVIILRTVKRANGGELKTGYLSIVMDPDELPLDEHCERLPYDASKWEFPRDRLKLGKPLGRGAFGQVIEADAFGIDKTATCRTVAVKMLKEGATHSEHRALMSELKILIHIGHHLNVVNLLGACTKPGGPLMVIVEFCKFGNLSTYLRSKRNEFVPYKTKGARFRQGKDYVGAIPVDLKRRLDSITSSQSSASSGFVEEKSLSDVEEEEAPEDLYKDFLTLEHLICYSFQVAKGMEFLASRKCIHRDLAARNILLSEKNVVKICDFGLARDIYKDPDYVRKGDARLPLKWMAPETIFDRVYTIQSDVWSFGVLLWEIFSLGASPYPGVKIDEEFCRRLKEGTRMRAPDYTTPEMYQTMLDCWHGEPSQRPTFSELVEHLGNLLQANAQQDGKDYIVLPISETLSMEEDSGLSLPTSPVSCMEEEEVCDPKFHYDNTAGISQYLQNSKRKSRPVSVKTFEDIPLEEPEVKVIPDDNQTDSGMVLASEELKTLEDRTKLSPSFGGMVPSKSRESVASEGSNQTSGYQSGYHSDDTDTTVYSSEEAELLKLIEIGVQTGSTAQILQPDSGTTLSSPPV

Compound | pIC50 [1] | further results
CCN(CC)CCCOc1ccccc2c(/C=C3\C(=O)Nc4ccc(F)cc43)cc(C)c1-2 | 7.41 | –
Cc1cc(/C=C2\C(=O)Nc3ncc(F)cc32)c2ccccc(OCCCN3CCOCC3)c1-2 | 7.05 | –
O=C1Nc2ccc(F)cc2/C1=C/c1ccc2cccccc1-2 | < 6.00 | –
CCN(CC)CCCOc1ccccc2c(/C=C3\C(=O)Nc4ccc(F)c(F)c43)cc(C)c1-2 | 7.85 | –
O=C1Nc2ccc(F)cc2/C1=C/c1cc(F)c2cccccc1-2 | 7.64 | –
Cc1cc(/C=C2\C(=O)Nc3ccc(F)c(F)c32)c2ccccc(OCCCN3CCOCC3)c1-2 | 7.92 | –
Cc1cc(/C=C2\C(=O)Nc3ccc(F)cc32)c2ccccc(OCCN3CCOCC3)c1-2 | 7.72 | –
Cc1cc(/C=C2\C(=O)Nc3ncccc32)c2ccccc(OCCCN(C)C)c1-2 | 5.84 | –
Cc1cc(/C=C2\C(=O)Nc3ccc(F)c(F)c32)c2ccccc(OCCCN3CCCCC3)c1-2 | 7.77 | –
Cc1cc(/C=C2\C(=O)Nc3ccc(F)cc32)c2ccccc(OCCCN3CCOCC3)c1-2 | 6.65 | –
Cc1cc(/C=C2\C(=O)Nc3ccc(F)cc32)c2ccccc(OCCN3CCC(N(C)C)CC3)c1-2 | 7.74 | –
Cc1cc(/C=C2/C(=O)Nc3ccc(F)cc32)c2ccccc(OCCCN(C)C)c1-2 | 7.60 | –
Cc1cc(/C=C2\C(=O)Nc3ccc(F)cc32)c2cccccc1-2 | 6.89 | –
Cc1cc(/C=C2\C(=O)Nc3ccc(F)cc32)c2ccccc(OCCCN(C)C)c1-2 | 7.92 | –
Cc1cc(/C=C2\C(=O)Nc3ccccc32)c2cccccc1-2 | < 6.00 | –
O=C1Nc2ccc(Br)cc2/C1=C\c1ccc2cccccc1-2 | < 6.00 | –
O=C1Nc2ccccc2C1=Cc1ccc2cccccc1-2 | 6.33 | –

The next lines start with results.

pIC50 [1] | Compound | further results
7.01 | Cc1cc(C=C2C(=O)Nc3ccc(F)cc32)c2ccccc(OCCN3CCC[C@H]3CO)c1-2 (mixture of isomers) | bioavailability [2]: 22.8%; inhibition in vivo at 50 mg/kg (MV4-11 [3]): 99%; AUC [4]: 3220 ng·h/mL; Cmax [5]: 566 ng/mL; AUC [6]: 1410 ng·h/mL; Tmax [7]: 2 h; t1/2 (Rattus norvegicus [8]): 108 min; Vss/F (Rattus norvegicus [9]): 1232.4 mL/kg; pIC50 [10]: 7.55; pIC50 [11]: 6.73; pIC50 [12]: 7.15; pIC50 [13]: 7.36; pIC50 [14]: 7.17; pIC50 (MV4-11 [15]): 7.06
< 6.00 | Cc1ccc2c(c1)/C(=C/c1ccc3cccccc1-3)C(=O)N2 | –
< 6.00 | CN(C)S(=O)(=O)c1ccc2c(c1)/C(=C/c1ccc3cccccc1-3)C(=O)N2 | –
7.07 | Cc1cc(/C=C2\C(=O)Nc3ncc(Br)cc32)c2ccccc(OCCCN3CCOCC3)c1-2 | –
6.13 | Cc1cc(/C=C2/C(=O)Nc3cc(F)ccc32)c2ccccc(OCCCN(C)C)c1-2 | –
7.52 | CCN(CC)CCCOc1ccccc2c(/C=C3/C(=O)Nc4ccc(F)cc43)cc(C)c1-2 | –
7.22 | Cc1cc(/C=C2/C(=O)Nc3ccc(F)cc32)c2cccccc1-2 | –
< 6.00 | Cc1cc(/C=C2/C(=O)Nc3ccccc32)c2cccccc1-2 | –
6.75 | Cc1cc(/C=C2/C(=O)Nc3c(F)cccc32)c2ccccc(OCCCN(C)C)c1-2 | –
< 6.00 | O=C1Nc2ccc(Br)cc2/C1=C/c1ccc2cccccc1-2 | –
8.30 | Cc1cc(/C=C2\C(=O)Nc3ccc(F)c(F)c32)c2ccccc(OCCCN(C)C)c1-2 | –
